Screening data as filed in PubChem.
In the library only some 2.3% were active in any assay of this set; here they are far more common.
ERp5 inh: blocks human ERp5 reductase activity on insulin; Q15084; ERp5 insulin aggregation, absorbance 650 nm, 90 min; inhibition, % at 9.99 µM; 0.05% of 350,000 active; AID 651711;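 active means mean replicate inhibition above about 25%, with every replicate also reaching it, limit read from the data, passing the limit was not always enough; inconclusive means only one of those two criteria met; inactive means neither criterion met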
Target sequence (Q15084 whole entry, looked up): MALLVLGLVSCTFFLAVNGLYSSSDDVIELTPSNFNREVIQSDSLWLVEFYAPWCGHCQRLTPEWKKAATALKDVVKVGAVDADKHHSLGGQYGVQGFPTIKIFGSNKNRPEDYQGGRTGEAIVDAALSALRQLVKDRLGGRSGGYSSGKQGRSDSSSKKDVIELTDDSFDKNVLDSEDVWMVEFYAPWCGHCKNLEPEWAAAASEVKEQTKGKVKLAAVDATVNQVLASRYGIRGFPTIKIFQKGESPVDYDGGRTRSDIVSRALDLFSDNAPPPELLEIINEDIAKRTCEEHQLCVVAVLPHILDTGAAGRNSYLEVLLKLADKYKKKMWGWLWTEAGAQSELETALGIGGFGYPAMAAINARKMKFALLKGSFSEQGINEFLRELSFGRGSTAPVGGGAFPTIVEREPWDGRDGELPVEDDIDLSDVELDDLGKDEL
DENV2 CPE: protects cells from dengue virus 2 cytopathic effect. AID 651640. 1.7% of 350,000 active. DENV2-infected cells, cytopathic effect rescue, plate reader. CPE inhibition, % at 9.99 µM; in the data active means CPE inhibition above about 20%, passing the limit was not always enough; inconclusive means no clear call, values can overlap the other calls; tested in BHK-21 cells;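 further: 0% = median of neutral control wells and 100% = median of positive control wells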
PDI inh: inhibitors of human protein disulfide isomerase; P07237; PDI insulin aggregation turbidity, A650, 90 min; inhibition, % at 10 µM; AID 588391; 0.052% of 350,000 active;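 active means mean inhibition across replicates of 30% or more, whatever share of single replicates reach that level; inconclusive means mean inhibition below 30% while every single replicate reaches 30%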
Cneo AK release: causes C. neoformans cell lysis; adenylate kinase release luminescence, 4 h; normalised: neutral wells 0, clomiphene wells 100; lysis activity, % at 15 µM; 0.2% of 360,000 active; AID 651654;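 active means mean lysis activity across replicates of at least 80%, whatever share of replicates individually reach that level; inactive means mean lysis activity below 80%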
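Test system: log-phase Cryptococcus neoformans yeast cells; Quantity: yeast cell density of 5 × 10^6 cells/mL; Buffer or medium: YPD; Doses: single compound concentration per well; Timing: 4 h at 37 °C static, read 1 h later; Measured by: AK luminescence; Read-out basis: lysis from increased AK signal; Control set: Clomiphene as positive control.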
CFTR F508del cor: correctors of CFTR F508del function in bronchial epithelial cells | 0.36% of 350,000 active | activity (quench increase), % at 7.58 µM | CFBE cells, YFP halide quenching; stimulated with forskolin plus potentiator P3; % fluorescence drop versus neutral controls;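 active means mean added fluorescence quench of at least 8% versus neutral control, with both replicates also reaching 8%; inconclusive means only one of the mean or replicate conditions met; inactive means mean below 8% and not both replicates reaching 8%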;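 further: cells transiently co-express mutant CFTR-F508del with the halide-sensitive YFP; corrector assay measuring rescue of mutant channel to the surface after 24 h compound exposure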
C2C12 statin: suppression of simvastatin myotoxicity; 0.78% of 330,000 active; rescue of ATP level, % at 7.49 µM; C2C12 myotubes + simvastatin, ATP luminescence, 48 h; scaled: DMSO 0, geranylgeraniol control 100;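 active means mean ATP rescue above about 67%, or every replicate alone reaching that limit, limit read from the data, passing the limit was not always enough; inconclusive means no clear call, values can overlap the other calls; inactive means mean under the limit and some replicate under it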;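 further: myotubes were challenged with 10 µM simvastatin during compound exposure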
The depositor's hits bear a star; ? = inconclusive; . = not tested or not shown; ! = not confirmed by another sample.

SMILES | ERp5 inh | DENV2 CPE | PDI inh | Cneo AK release | CFTR F508del cor | C2C12 statin
CCC(=O)N1CC[C@H]2[C@H](CO)Nc3ccc(-c4ccccc4)cc3[C@H]21 | 5 | 7 | . | -2 | -1 | -34
C[C@@H]1CCCCO[C@@H](CN(C)C(=O)Cc2ccccc2)[C@H](C)CN([C@@H](C)CO)C(=O)c2cc(NS(=O)(=O)c3ccc(F)cc3)ccc2O1 | . | -7 | . | -13 | 1 | .
Cc1ccnc(NC(=O)C(Cc2ccccc2)NC(=O)c2ccccc2)c1 (stereo not given) | 0 | 38* | -7 | 1 | -3 | -6
O=C(NC1CCN(Cc2ccccc2)CC1)c1cc(S(=O)(=O)N2CCOCC2)ccc1Cl | 1 | 0 | 12 | 2 | 15* | -3
COc1cccc(C(=O)Nc2nc3c(c(=O)[nH]2)CCCC3)c1 | . | . | -3 | 2 | . | 96*
COc1ccc(-c2csc(NC(=S)NC(=O)/C=C/c3ccc(C(C)C)cc3)n2)cc1OC | 3 | -10 | -4 | 4 | 1 | -8
C[C@H](CO)N1C[C@H](C)[C@H](CN(C)Cc2ccc(O)cc2)OCc2cn(nn2)CCCC1=O | 3 | -1 | . | 6 | 1 | 8
CC(C)NC(=O)Nc1ccc2c(c1)C(=O)N([C@H](C)CO)C[C@H](C)[C@@H](CN(C)C(=O)c1ccccc1)OCCCC[C@H](C)O2 | -1 | 48* | . | 2 | 1 | -1
O=C(NCc1ccccc1)c1ccccc1 | -2 | 20* | . | 17 | 2 | -1
CCOc1ccc(C2=CC(=O)C[C@H](c3ccc(OC)cc3)C2)cc1 | 3 | 26* | 3 | 1 | 2 | -42
CN1CCN(C(=O)[C@@H]2[C@@H](CO)[C@@H]3Cn4c(ccc(-c5cncnc5)c4=O)[C@@H]3N2CC2CCCC2)CC1 | -2 | -10 | . | -5 | 2 | -3
CC1(Cc2cccc(F)c2)C(=O)Nc2ccc(-c3cccnc3)cc21 (stereo not given) | 0 | 54* | -14 | 0 | -1 | 14
O=C(CN1CCOc2ccccc21)NCc1ccc(Cl)cc1 | 3 | 1 | . | -5 | 9.2* | -4
COc1ccc(C(=O)N/N=C(\C)c2ccccn2)cc1OC | 3 | 1 | -8 | 2 | 0 | -8
COc1cccc(-c2ccc([C@@H]3[C@@H](C#N)N(C(=O)Cc4ccccc4)[C@@H]3CO)cc2)c1 | 7 | 26* | . | -1 | 1 | 21
C#CCN(C(=O)c1ccc(OC2CCN(C(=O)CCOC)CC2)cc1)C1CCCCC1 | 1 | 0 | -1 | 103* | 0 | 5
C[C@@H](NC(=O)C[C@@H]1CC[C@@H]2[C@H](COC[C@H](O)CN2C(=O)Nc2cccc(Cl)c2)O1)c1ccccc1 | 1 | 2 | . | -5 | 1 | -15
Cc1cc(C)n(-c2cccc(Cl)c2)c(=O)c1C#N | . | . | -1 | -2 | . | 118*
CC(C)(C)[S@@](=O)N1Cc2cc(C(=O)NCc3ccccc3F)nc(-c3cccc(-c4cncnc4)c3)c2[C@H]1CCO | 2 | . | . | 39 | 0 | -10
Cc1ccc(CN2C(=O)CCC2(C)c2nnnn2Cc2ccccc2)cc1 (stereo not given) | 1 | ? | . | . | 0 | .
Cc1noc(C)c1NC(=O)N(C)C[C@@H]1Oc2cc(C#CCC3CCCC3)ccc2S(=O)(=O)N([C@H](C)CO)C[C@@H]1C | 0 | 2 | . | -3 | 1 | 21
C[C@@H]1CN([C@H](C)CO)C(=O)c2cc(-c3ccccc3F)cnc2O[C@@H]1CN(C)C(=O)NC1CCCC1 | -2 | 7 | . | -1 | 1 | 2
O=C(c1cccc(F)c1)N1CCCCN2[C@@H](CO)[C@H](c3ccc(-c4ccncc4)cc3)[C@@H]2C1 | 2 | -11 | . | 112* | 1 | .
COc1ccc(CN(C)C[C@@H]2OCCCC[C@@H](C)Oc3ccc(NC(=O)c4ccccc4)cc3C(=O)N([C@H](C)CO)C[C@@H]2C)cc1 | -5 | -13 | . | 86* | -1 | .
C[C@@H]1CN([C@@H](C)CO)C(=O)Cc2cc(NC(=O)CCN3CCOCC3)ccc2O[C@H]1CN(C)Cc1ccc(Oc2ccccc2)cc1 | 0 | . | . | 50 | -4 | -4
